B1: Osa-1-4 twister ribozyme (parent)
chain: CCGCCUAACACUGCCAAUGCCGGUCCCAAGCCCGGAUAAAAGUGGAGGGGGCGG

Variants of: B1
Assay: self-cleavage, relative activity (ratio to wild type); higher = more cleavage; co-transcriptional
Procedure, shortened: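 Relative activity is the fraction cleaved divided by that of the wild-type ribozyme. The library came from a DNA template for a 54-nucleotide Oryza sativa twister ribozyme, doped at the 48 positions downstream of the cleavage site with 97 % wild-type base and 1 % of each other base. After 2 h of in vitro transcription at 37 °C with co-transcriptional self-cleavage, the RNA was reverse-transcribed with a template-switching oligonucleotide, amplified by PCR and deep-sequenced, and reads with or without upstream sequence gave the cleavage status.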

Variant	self-cleavage
A39G G50U	1
A39G G50A	0.72
A39G G50C	0.84
A39G A8U	0.17
A39G A8C	0.08
A39G A8G	0.35
A39G C20A	0.91
A39G C20U	0.96
A39G C20G	0.13
A40C C15U	0.05
A40C C15G	0.04
A40C C15A	0.05
A39G C27U	0.11
A39G C27G	0.07
A39G C27A	0.09
A39C U24C	0.06
A39C U24A	0.05
A39C U24G	0.03
A39G G47U	0.13
A39G G47A	0.13
A39G G47C	0.09
A39G U12G	0.28
A39G U12C	0.19
A39G U12A	0.69

Variant	self-cleavage
A39G A40U	0.16
A39G A40C	0.05
A39G A40G	0.36
A39G G34U	0.68
A39G G34A	0.8
A39G G34C	0.42
A40C C26U	0.04
A40C C26G	0.02
A40C C26A	0.02
A39C G54A	0.62
A39C G54U	0.65
A39C G54C	0.6
A39U C21U	0.99
A39U C21A	0.38
A39U C21G	0.07
A39U A40G	0.65
A39U A40U	0.64
A39U A40C	0.12
A39U C9A	0.33
A39U C9U	0.74
A39U C9G	0.42
A39C G53C	0.06
A39C G53U	0.12
A39C G53A	0.37

Variant	self-cleavage
A39C U18A	0.93
A39C U18G	0.83
A39C U18C	0.96
A39U C14A	0.09
A39U C14U	0.17
A39U C14G	0.12
A39U C52U	1
A39U C52G	1.01
A39U C52A	0.96
A39U C27G	0.09
A39U C27A	0.12
A39U C27U	0.12
A39G C32A	0.08
A39G C32G	0.14
A39G C32U	0.1
A39G G42C	0.16
A39G G42A	0.37
A39G G42U	0.08
A39U C32U	0.11
A39U C32G	0.1
A39U C32A	0.08
A39U A7U	0.08
A39U A7C	0.04
A39U A7G	0.2

Variant	self-cleavage
A39G G35C	0.22
A39G G35A	0.78
A39G G35U	0.87
A39U C26G	0.11
A39U C26A	0.04
A39U C26U	0.54
A39C G42U	0.05
A40C C27A	0.05
A40C C27U	0.03
A40C C27G	0.02
A40C C32U	0.03
A40C C32A	0.04
A40C C32G	0.03
A39G C26G	0.25
A39G C26A	0.06
A39G C26U	0.55
A39U G51U	0.28
A39U G51C	0.06
A39U G51A	0.61
A39G C31A	0.03
A39G C31G	0.1
A39G C31U	0.56
A39U C15A	0.24
A39U C15G	0.23

Variant	self-cleavage
A39U C15U	0.56
A39U G45A	0.12
A39U G45U	0.05
A39U G45C	0.06
A39G G54U	0.8
A39G G54C	0.76
A39G G54A	0.79
A39G G22C	0.08
A39G G22A	0.95
A39G G22U	0.26
A39U A46C	0.05
A39U A46U	0.07
A39U A46G	0.04
A39U G50C	0.82
A39U G50U	1.01
A39U G50A	0.63
A39G G49C	0.08
A39G G49A	0.26
A39G G49U	0.1
A39U C20G	0.09
A39U C20A	0.84
A39U C20U	0.96
A39U G48A	0.08
A39U G48U	0.06

Variant	self-cleavage
A39U G48C	0.05
A39G G45A	0.13
A39G G45U	0.08
A39G G45C	0.07
A39U G23A	0.26
A39U G23U	0.05
A39U G23C	0.06
A39G U24G	0.02
A39G U24C	0.14
A39G U24A	0.09
A39U U24C	0.12
A39U U24A	0.07
A39U U24G	0.03
A39G G53A	0.55
A39G G53U	0.2
A39G G53C	0.08
A39U G42U	0.07
A39U G42C	0.11
A39U G42A	0.17
A39C G47A	0.08
A39C G47U	0.1
A39C G47C	0.06
A39C G51A	0.53
A39C G51C	0.05

Variant	self-cleavage
A39C G51U	0.21
A39U A8G	0.31
A39U A8C	0.08
A39U A8U	0.16
A39U G30U	0.05
A39U G30C	0.05
A39U G30A	0.04
A39U C25G	0.07
A39U C25A	0.06
A39U C25U	0.45
A39U G53C	0.07
A39U G53A	0.49
A39U G53U	0.19
A39U G13C	0.03
A39U G13U	0.02
A39U G13A	0.05
A40C C31A	0.02
A40C C31U	0.06
A40C C31G	0.02
A39G C33A	0.08
A39G C33G	0.07
A39G C33U	0.63
A40C A41C	0.28
A40C A41U	0.42

Variant	self-cleavage
A40C A41G	0.1
A40C C14U	0.05
A40C C14A	0.04
A40C C14G	0.03
A39G A41G	0.46
A39G A41U	0.95
A39G A41C	0.6
A39U G22U	0.67
A39U G22C	0.06
A39U G22A	0.93
A39U A41G	0.26
A39U A41C	0.66
A39U A41U	1.03
A39G G44U	0.89
A39G G44A	0.85
A39G G44C	0.93
A40C C11U	0.07
A40C C11A	0.05
A40C C11G	0.03
A39U U18G	0.88
A39U U18A	0.95
A39U U18C	0.97
A39G A7G	0.31
A39G A7U	0.08

Variant	self-cleavage
A39G A7C	0.04
A39C G50U	1
A39C G50C	0.67
A39C G50A	0.64
A39U G47C	0.07
A39U G47U	0.11
A39U G47A	0.13
A39G G48U	0.07
A39G G48A	0.1
A39G G48C	0.08
A40C C25G	0.03
A40C C25A	0.03
A40C C25U	0.04
A40C A8U	0.04
A40C A8G	0.05
A40C A8C	0.04
A39G C21U	1.01
A39G C21G	0.08
A39G C21A	0.55
A40C C33U	0.04
A40C C33A	0.05
A40C C33G	0.02
A39U C33A	0.09
A39U C33U	0.52

Variant	self-cleavage
A39U C33G	0.07
A39G G51U	0.3
A39G G51C	0.09
A39G G51A	0.67
A39U G44U	0.9
A39U G44C	0.91
A39U G44A	0.77
A39G G23A	0.2
A39G G23C	0.07
A39G G23U	0.07
A39U G49A	0.11
A39U G49C	0.06
A39U G49U	0.08
A39C U37C	1.02
A39C U37G	0.98
A39C U37A	0.92
A39U G19C	0.07
A39U G19A	0.35
A39U G19U	0.11
A40C C21A	0.07
A40C C21G	0.02
A40C C21U	0.09
A39U C11U	0.89
A39U C11A	0.38

Variant	self-cleavage
A39U C11G	0.24
A40C C20G	0.04
A40C C20U	0.08
A40C C20A	0.09
A39G C14A	0.08
A39G C14U	0.11
A39G C14G	0.12
A39G C9U	0.73
A39G C9G	0.66
A39G C9A	0.39
A40C A7C	0.02
A40C A7G	0.06
A40C A7U	0.02
A39G U18G	0.87
A39G U18C	0.96
A39G U18A	1
A39G C25G	0.07
A39G C25A	0.07
A39G C25U	0.53
A40C A46U	0.03
A40C A46G	0.02
A40C A46C	0.04
A39C U12C	0.11
A39C U12A	0.44

Variant	self-cleavage
A39C U12G	0.11
A39G U43C	0.24
A39G U43A	0.8
A39G U43G	0.36
A39G C15U	0.21
A39G C15G	0.31
A39G C15A	0.41
A39G	1
A39U	1
A39C G44C	0.93
A39C G44U	0.88
A39C G44A	0.71
A39U G54A	0.73
A39U G54U	0.77
A39U G54C	0.73
A39G A46C	0.05
A39G A46G	0.06
A39G A46U	0.09
A39G G13C	0.03
A39G G13U	0.03
A39G G13A	0.07
A39C G45U	0.06
A39C G45C	0.05
A39C G45A	0.08

Variant	self-cleavage
A39G C52G	0.98
A39G C52A	0.97
A39G C52U	1.04
A39C U43A	0.33
A39C U43C	0.16
A39C U43G	0.16
A39U U37A	0.99
A39U U37G	1.02
A39U U37C	1
A39U G34A	0.68
A39U G34C	0.25
A39U G34U	0.53
A39G U37G	1.01
A39G U37A	1.01
A39G U37C	1
A39U G35C	0.19
A39U G35U	0.87
A39U G35A	0.83
A39U U12A	0.59
A39U U12C	0.15
A39U U12G	0.15
A39C G48C	0.05
A39C G48A	0.06
A39C G48U	0.05

Variant	self-cleavage
A39G G30C	0.05
A39G G30U	0.04
A39G G30A	0.05
A39G C11U	0.93
A39G C11A	0.62
A39G C11G	0.51
A39U C31A	0.03
A39U C31G	0.08
A39U C31U	0.67
A40C	0.09
A39U U43A	0.43
A39U U43C	0.12
A39U U43G	0.18
A39G G19U	0.26
A39G G19C	0.31
A39G G19A	0.7
A40C C9U	0.05
A40C C9G	0.07
A40C C9A	0.02
A39C G49U	0.06
A39C G49A	0.07
A39C G49C	0.06

From the RNAGym collection of RNA variant scans (doi:10.1002/anie.201605470)
